The nature of assay [1]: Inhibition of Bovine coronavirus 9-SOAE expressed in Sf9 cells assessed as inhibition of hydrolysis of pNPA at 2 mM.
Assay [2] in a line: Inhibition of Bovine coronavirus […] assessed as inhibition of hydrolysis of pNPA at 1 mM. To be noted: Sf9.
Assay [3] is described as follows: Inhibition of Bovine coronavirus 9-SOAE expressed in Sf9 cells assessed as inhibition of hydrolysis of pNPA at 0.5 mM.
Assay [4] is described as follows: Inhibition of Influenza C virus C/JJ/50 9-SOAE expressed in Sf9 cells assessed as inhibition of hydrolysis of pNPA at 1 mM.
A short description of assay [5]: Inhibition of recombinant influenza C virus C/Cal/78 GFP-tagged 9-SOAE expressed in Sf9 cells assessed as inhibition of hydrolysis of pNPA at 5 mM. In short, it runs like this:
(§1)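 EGFP-fused haemagglutinin-esterase was made in serum-free Sf9 cultures via recombinant baculovirus and recovered from supernatant by ultracentrifugation (1.5 h, 4 °C). It was preincubated with sialoside for 30 min at room temperature. pNPA (10 µl of 100 mM acetonitrile stock) was added in PBS pH 7.4 to 1 ml, and A400 was followed. Read-out was % inhibition of pNPA hydrolysis.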

Assay [6] can be described thus: Inhibition of recombinant influenza C virus C/Cal/78 GFP-tagged 9-SOAE expressed in Sf9 cells assessed as inhibition of hydrolysis of pNPA at 2 mM. In short, it runs like this: as §1
Assay [7] in a line: Inhibition of recombinant influenza C virus C/Cal/78 GFP-tagged 9-SOAE expressed in Sf9 cells assessed as inhibition of hydrolysis of pNPA at 1 mM. In short, it runs like this:
as §1

The nature of assay [8]: Inhibition of recombinant influenza C virus C/Cal/78 GFP-tagged 9-SOAE expressed in Sf9 cells assessed as inhibition of hydrolysis of pNPA at 0.5 mM. In short, it runs like this:
as §1

Assay [9] in a line: Inhibition of recombinant influenza C virus C/Cal/78 GFP-tagged 9-SOAE expressed in Sf9 cells assessed as inhibition of Neu5,9Ac2 hydrolysis at 1 mM by fluorimetric HPLC analysis. The procedure, abridged:
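Baculovirus/Sf9-expressed EGFP fusion (10 mU) was preincubated with 1 mM sialoside in PBS pH 7.4 for 30 min at room temperature. Free O-acetylated sialic acid or bovine submandibular mucin (10 µg) was then added and incubated at 37 °C for 20–240 min. Mucin samples were hydrolysed in 2 M propionic acid (80 °C, 2 h). Sialic acids were analysed by reverse-phase HPLC with fluorimetric detection.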

Assay [10] in a line: Inhibition of SDAV GFP-tagged 9-SOAE expressed in Sf9 cells assessed as inhibition of hydrolysis of pNPA at 5 mM. To be noted: Rat sialodacryoadenitis coronavirus. The procedure, abridged: as §1
Assay [11] can be described thus: Inhibition of SDAV GFP-tagged 9-SOAE expressed in Sf9 cells assessed as inhibition of hydrolysis of pNPA at 1 mM. To be noted: Rat sialodacryoadenitis coronavirus. In short, it runs like this:
as §1

Assay [12] can be described thus: Inhibition of SDAV GFP-tagged 9-SOAE expressed in Sf9 cells assessed as inhibition of hydrolysis of pNPA at 0.5 mM. To be noted: Rat sialodacryoadenitis coronavirus. In short, it runs like this: as §1
Assay [13] is described as follows: Inhibition of SDAV GFP-tagged 9-SOAE expressed in Sf9 cells assessed as inhibition of hydrolysis of pNPA at 0.1 mM. As to conditions: Rat sialodacryoadenitis coronavirus. The procedure, abridged: as §1
Assay [14] in a line: Inhibition of MHV S 4-SOAE expressed in Sf9 cells assessed as inhibition of hydrolysis of pNPA at 5 mM. To be noted: Murine coronavirus.
Assay [15] in a line: Inhibition of MHV S 4-SOAE expressed in Sf9 cells assessed as inhibition of hydrolysis of pNPA at 1 mM. To be noted: Murine coronavirus.
Assay [16] in a line: Inhibition of MHV S 4-SOAE expressed in Sf9 cells assessed as inhibition of hydrolysis of pNPA at 0.5 mM. To be noted: Murine coronavirus.
Assay [17] in a line: Inhibition of MHV S 4-SOAE expressed in Sf9 cells assessed as inhibition of hydrolysis of pNPA at 0.1 mM. To be noted: Murine coronavirus.
Assay [18] is described as follows: Inhibition of influenza C virus 9-SOAE assessed as inhibition of hydrolysis of pNPA. In short, it runs like this:
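Esterase came from whole virions purified by ultracentrifugation through a 20% sucrose cushion (1.5 h, 4 °C) and resuspended in PBS pH 7.4. Enzyme was preincubated with sialoside for 30 min at room temperature. pNPA (10 µl of 100 mM acetonitrile stock) was then added in PBS pH 7.4 to 1 ml, and A400 was monitored. Read-out was % inhibition of pNPA hydrolysis.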

On to `C=CCO[C@]1(C(=O)O)C[C@H](O)[C@@H](NC(C)=O)[C@H]([C@H](O)[C@H](O)COC)O1`, for which the inhibition (as a rule, the percentage by which the read-out fell short of the control) in assay [1] is less than 0%; in assay [2] it was 9%; in assay [3], 2.86%; in assay [4] it was 8.63%; in assay [5], 85.8%; in [6], 33%. Moreover, the values for the inhibition in assay [7], in [8] and in assay [9] were 22.4%, 22.9% and 10%, respectively.

As for `C=CCO[C@]1(C(=O)O)C[C@H](OC)[C@@H](NC(C)=O)[C@H]([C@H](O)[C@H](O)CO)O1`, the inhibition in [10] amounted to 8.73%; in [11], 0.51%; in assay [12], 2.56%; in assay [13], 2.13%; in assay [14] it was 7.73%; in [15], 8.31%. For the same compound, the inhibition worked out at 0% in assay [16] and 4% in [17].

Take “((2S,4S,5R,6R)-5-acetamido-6-((1R,2R)-3-acetamido-1,2-dihydroxypropyl)-2-carboxy-4-hydroxytetrahydro-2H-pyran-2-ylthio)(methyl)mercury”: the Ki (as a rule, a measure of affinity in units of concentration, obtained from inhibition or displacement) in [18] is 4.2 mM.

The record behind these values is ChEMBL document CHEMBL1811860, “Synthesis and inhibitory activity of sialic acid derivatives targeted at viral sialate-O-acetylesterases” (Eur J Med Chem, 2011).
